ChEMBL document CHEMBL4334504 (J Med Chem, 2019)
Values after ≈ are worked out from the molar mass of the structure shown. Active and inactive are the calls of the source. No cut-off for these calls is given here.

Experiments:
[1] = test system: Bifidobacterium bifidum; test: Effect on growth of Bifidobacterium bifidum 212A ATCC 11863 measured after 48 hrs in anerobic conditions by CLSI method; type: organism-based; settings: in vivo
[2] = test system: HRT-18 cell line; test: Cytotoxicity against human HRT18 cells at > 256 uM measured after 2 hrs by MTS assay; type: cell-based; settings: hrt-18, 2 h
[3] = test system: Vero; test: Cytotoxicity against African green monkey Vero cells at > 256 uM measured after 2 hrs by MTS assay; type: cell-based; settings: chlorocebus sabaeus
[4] = Stability of compound in simulated intestinal fluid assessed as parent compound remaining at pH 6 measured after 8 hrs by HPLC analysis; type: ADME; settings: read-out: Stability
Outline: (§1)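 200 µL of a 50 µg/mL methanol stock mixed with 800 µL SGF (pH 1.6) or SIF (pH 6.0), stirred at 37 °C. Sampled at 4 and 8 h for isocratic HPLC (acetonitrile/water 50:50, 1.0 mL/min, 254 nm). Percent remaining calculated as AUC after incubation / AUC before incubation.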

[5] = test system: Escherichia coli; test: Effect on growth of Escherichia coli ATCC 25922 assessed as bacterial growth inhibition measured after 16 to 18 hrs by CLSI method; type: organism-based; settings: in vivo
Outline: (§2)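 CLSI microdilution. Colonies from TSA (16-20 h, 37 °C) suspended in PBS to 0.5 McFarland, then diluted in TSB to ~10^5 CFU/mL. Incubated with serial compound dilutions for 16-20 h at 37 °C. MIC is the lowest concentration inhibiting growth.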

[6] = test system: Enterobacter cloacae; test: Effect on growth of Enterobacter cloacae ATCC BAA 1143 assessed as bacterial growth inhibition measured after 16 to 18 hrs grown in tryptic soy medium by CLSI method; type: organism-based; settings: in vivo; outline: as §2
[7] = test system: Clostridioides difficile; test: Antibacterial activity against Clostridium difficile VPI 10463 ATCC 43255 assessed as bacterial growth inhibition incubated for 48 hrs under anaerobic condition by CLSI protocol based assay; type: functional; settings: ATCC 43255 VPI 10463, 48 h
Outline: (§3)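 Broth microdilution following CLSI guidance. Strains pre-grown anaerobically on BHIS agar (BHI plus yeast extract, vitamin K1, hemin) at 37 °C for 48 h. ~10^5 CFU/mL in BHIS broth added to serial compound dilutions. Incubated anaerobically at 37 °C for 48 h. MIC is the lowest concentration showing visible growth inhibition.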

[8] = test system: Clostridioides difficile; test: Antibacterial activity against Clostridium difficile 4118 ATCC BAA 1870 assessed as bacterial growth inhibition incubated for 48 hrs under anaerobic condition by CLSI protocol-based assay; type: functional; settings: 4118 ATCC BAA 1870, 48 h; outline: as §3
[9] = test system: Caco-2; test: Cytotoxicity against human Caco2 cells at > 256 uM measured after 2 hrs by MTS assay; type: cell-based; settings: caco-2, 2 h
[10] = Aqueous solubility of compound in PBS buffer at 1 to 100 ug/ml at pH 7.3 to 7.5 measured after 24 hrs by HPLC analysis; type: physicochemical
Outline: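 3 mg compound in 3 mL PBS (pH 7.3-7.5) shaken 24 h at 25 °C, then centrifuged. Supernatant mixed 1:1 with acetonitrile and analysed by HPLC (C18, 1 mL/min). Solubility calculated from a standard curve (1 mg/mL methanol stock) and the dilution factor.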

[11] = Effect on growth of Lactobacillus crispatus JV-V01 HM 103 measured after 48 hrs in 5% CO2 by CLSI method; settings: lactobacillus crispatus jv-v01, 48 h
[12] = Effect on growth of Lactobacillus gasseri EX336960VC03 HM 400 measured after 48 hrs in 5% CO2 by CLSI method; settings: lactobacillus gasseri ex336960vc03, 48 h
[13] = Stability of compound in simulated intestinal fluid assessed as parent compound remaining at pH 6 measured after 4 hrs by HPLC analysis; type: ADME; settings: read-out: Stability; outline: as §1
[14] = test system: Lacticaseibacillus paracasei; test: Effect on growth of Lactobacillus casei ATCC 334 measured after 48 hrs in 5% CO2 by CLSI method
[15] = Stability of compound in simulated gastric fluid assessed as parent compound remaining at pH 1.6 measured after 4 hrs by HPLC analysis; type: ADME; settings: read-out: Stability; outline: as §1
[16] = Stability of compound in simulated gastric fluid assessed as parent compound remaining at pH 1.6 measured after 8 hrs by HPLC analysis; type: ADME; settings: read-out: Stability; outline: as §1
[17] = Cytotoxicity against human Caco2 cells measured after 2 hrs by MTS assay; type: cell-based; settings: Caco-2 cells
[18] = Cytotoxicity against human HRT18 cells measured after 2 hrs by MTS assay; type: cell-based; settings: HRT-18 cells
[19] = Cytotoxicity against African green monkey Vero cells measured after 2 hrs by MTS assay; type: cell-based; settings: chlorocebus sabaeus
[20] = test system: Clostridioides difficile; test: Bactericidal activity against Clostridium difficile 4118 ATCC BAA 1870 assessed as reduction in bacterial colony forming units at 8 fold MIC preincubated followed by re-plating on BHIS agar plate and measured after 24 hrs under anaerobic condition by time-kill assay; type: functional, organism-based
[21] = Drug level in CDI patient plasma at 200 mg, po administered every 12 hrs for 10 days and measured 3 to 5 hrs post last dose by LC-MS/MS analysis; type: ADME, organism-based; settings: human, in vivo
[22] = test system: Clostridioides difficile; test: Bactericidal activity against Clostridium difficile 4118 ATCC BAA 1870 assessed as reduction in bacterial colony forming units at 8 fold MIC preincubated followed by re-plating on BHIS agar plate and measured after 6 hrs under anaerobic condition by time-kill assay relative to control; type: functional; parameters: scale not given: the % may be the effect or the level left
[23] = test system: Clostridioides difficile; test: Ratio of MBC99.9 to MIC for Clostridium difficile 4118 ATCC BAA 1870; type: functional
[24] = test system: Clostridioides difficile; test: Bactericidal activity against Clostridium difficile 4118 ATCC BAA 1870 incubated for 48 hrs followed by re-plating on BHIS agar plates and measured after 24 hrs; type: functional; settings: read-out: MBC99.9

Compound	MIC [1]	Activity [2]	Activity [3]	remaining at 8 h [4]	MIC [5]	MIC [6]	MIC [7]	MIC [8]	Activity [9]	solubility at 24 h [10]	MIC [11]	MIC [12]	remaining at 4 h [13]	MIC [14]	remaining at 4 h [15]	remaining at 8 h [16]	also measured
Cc1nc2c([N+](=O)[O-])csc2c(=O)n1Cc1ccc([N+](=O)[O-])cc1	> 739 µM	Non-Toxic	Non-Toxic	90%	> 739 µM	> 739 µM	12 µM (≈ 4.16 µg/mL)	6 µM (≈ 2.08 µg/mL)	Non-Toxic	12.7 µg/mL (≈ 36.8 µM)	> 739 µM	> 739 µM	> 95%	> 739 µM	> 95%	> 95%	
Cc1nc(N2CCOCC2)c2scc([N+](=O)[O-])c2n1	> 913 µM	Non-Toxic	Non-Toxic	80%	> 913 µM	> 913 µM	14 µM (≈ 3.92 µg/mL)	14 µM (≈ 3.92 µg/mL)	Non-Toxic	18.7 µg/mL (≈ 66.7 µM)	> 913 µM	> 913 µM	79%	> 913 µM	< 10%	< 10%	
Cc1nc2c([N+](=O)[O-])csc2c(=O)[nH]1	> 1212 µM	Non-Toxic	Non-Toxic	76%	> 1212 µM	> 1212 µM	38 µM (≈ 8.03 µg/mL)	19 µM (≈ 4.01 µg/mL)	Non-Toxic	> 500 µg/mL	> 1212 µM	> 1212 µM	91%	> 1212 µM	90%	90%	CC50 at 2 h [17]: > 606 µM; CC50 at 2 h [18]: > 606 µM; CC50 at 2 h [19]: > 606 µM
Cc1nc2c([N+](=O)[O-])csc2c(=O)n1CCCc1ccccc1	> 777 µM	Non-Toxic	Non-Toxic	< 10%	> 777 µM	> 777 µM	12 µM (≈ 3.95 µg/mL)	12 µM (≈ 3.95 µg/mL)	Non-Toxic	10.8 µg/mL (≈ 32.7 µM)	> 777 µM	> 777 µM	< 10%	> 777 µM	45%	< 10%	
CCc1c(Cl)c(O)c(Cl)c(O)c1C(=O)O[C@H]1[C@H](O)[C@H](OC)[C@H](OC/C2=C\C=C\C[C@H](O)/C(C)=C/[C@H](CC)[C@@H](O[C@@H]3OC(C)(C)[C@@H](OC(=O)C(C)C)[C@H](O)[C@@H]3O)/C(C)=C/C(C)=C/C[C@@H]([C@@H](C)O)OC2=O)O[C@@H]1C [FIDAXOMICIN]	> 242 µM						0.1 µM (≈ 0.106 µg/mL)	0.1 µM (≈ 0.106 µg/mL)			30 µM (≈ 31.7 µg/mL)	<= 2 uM		> 242 µM			Activity [20]: Active; Cp [21]: 25 to 50 ng/mL
O=c1[nH]c(/C=C/c2ccc(F)cc2)nc2c([N+](=O)[O-])csc12	> 807 µM	Non-Toxic	Non-Toxic	51%	> 807 µM	> 807 µM	6 µM (≈ 1.9 µg/mL)	3 µM (≈ 0.952 µg/mL)	Non-Toxic	14.8 µg/mL (≈ 46.6 µM)	> 807 µM	> 807 µM	60%	> 807 µM	50%	48%	Activity [22]: 100%; Ratio [23]: 2; MBC [24]: 6 µM (≈ 1.9 µg/mL)
